Reference: paper PMC10041147 (RSC Advances, 2023)

What was measured:
LecA = conditions: n.b. = no binding, no reference given; cited from earlier work
[1] = molecular target: T1, Pseudomonas aeruginosa lectin LecA (Pseudomonas aeruginosa, UniProt Q05097); assay: Electrochemical; conditions: LecA sensor, n.b. = no binding; for K d from CV: cyclic voltammetry; for K d from DPV: differential pulse voltammetry
T1 sequence (Q05097 1-122): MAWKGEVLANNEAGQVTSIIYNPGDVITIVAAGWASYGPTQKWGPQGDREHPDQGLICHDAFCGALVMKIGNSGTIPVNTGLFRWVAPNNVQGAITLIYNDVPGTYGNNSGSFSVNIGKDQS
Outline: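 P. aeruginosa LecA (commercial, ≥70%) coupled at 10 μM for 1 h to an EDC/NHS-activated MUA/DTT layer on a gold nanoparticle–graphene screen-printed electrode, then blocked 30 min with 1% BSA. Sugars titrated in 10 mM PBS with 1 mM CaCl2 and 1 mM MnCl2. Read in 25 mM [Fe(CN)6]3−/4− with 0.2 M KCl at 25 °C. CV: −0.2 to 0.8 V, 0.05 V s−1. DPV: −0.2 to 0.5 V. Reduction-peak Δip fitted to a one-site model.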

ConA = conditions: read-out: Reported Kd; cited from earlier work

Molecule	Reported Kd (LecA)	K d from CV [1]	K d from DPV [1]	Kd (ConA)
OC[C@H]1OC(O)[C@@H](O)[C@@H](O)[C@@H]1O (some centres unmarked) [mannose (3), mannose]	n.b.	n.b.	n.b.	57 µM
mannan [mannan (4)]	n.b.	n.b.	n.b.	3 µM
